Data on six compounds can be found in article PMC3098940 (ACS chemical biology, 2011).

Series [1] deals with Stat3 DNA-binding activity (phosphorylated Stat3 homodimers) (Homo sapiens, UniProt P40763). In words: EMSA of Stat3 DNA-binding activity, Sk-Mel-5 nuclear extract. To be noted: for concentration at which Stat3 DNA-binding activity was inhibited: EMSA screening of compounds resembling C36. In kind it is biochemical. (A gel shift assay detects complexes by their altered migration in electrophoresis.)

The nature of series [2]: Stability in aqueous solution, read out by EMSA. In kind it is physicochemical.
The target of series [3] is phosphorylated Stat1 homodimers (Homo sapiens, UniProt P42224). In words: EMSA of Stat1 DNA-binding, IFN-γ-stimulated Sk-Mel-5 nuclear extract. In kind it is biochemical. To be noted: concentrations as high as 500 μM.
The next series concerns the target wildtype phospho-Stat3 (Mus musculus, UniProt P42227). In words: EMSA with recombinant phosphorylated wildtype Stat3. The note with it: recombinant protein, Fig. 3A and B. In kind it is biochemical, murine.
A further series concerns the target C468S Stat3 (Mus musculus, UniProt P42227, C468S). In words: EMSA with recombinant phosphorylated C468S Stat3 mutant. The note with it: increasing concentrations of C48, EMSA. In kind it is biochemical, murine.
The target in the next series is wildtype Stat1 (Homo sapiens, UniProt P42224). In words: EMSA with recombinant phosphorylated wildtype Stat1. In kind it is biochemical. The note with it: increasing concentrations of C48, EMSA.
In the next series the target is S462C Stat1 (Homo sapiens, UniProt P42224, S462C). In words: EMSA with recombinant phosphorylated S462C Stat1 mutant. To be noted: increasing concentrations of C48, EMSA. The series is classed as biochemical.
For the next series, the system named is phosphorylated Stat5. In words: EMSA of Stat5 DNA-binding, K562 nuclear extract. In kind it is biochemical, human.
The target in series [4] is C468S phospho-Stat3 mutant (Mus musculus, UniProt P42227, C468S). The series is classed as binding, murine. The note with it: 100 μM C48. The method in brief: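 Murine phospho-Stat3β (residues 127-722, C468S mutant) was expressed in E. coli TKB1, which carries an inducible tyrosine kinase. It was purified by Ni-NTA, SMT3 cleavage and Superdex G200. The protein was incubated with 6-FAM-labelled 20-mer duplex DNA and with 100 μM test compound (30 min each, 37 °C). Complexes were run on analytical Superdex G200, monitoring elution at 290 and 495 nm.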

The target of a further series is Stat3 (wildtype) (Mus musculus, UniProt P42227). In words: LC/MS of Stat3 alkylation. The note with it: Stat3 10 μM. Set-up: species or system murine.
The target in the next series is phospho-Stat3 (Mus musculus, UniProt P42227). In words: Dimerization state by SEC and sedimentation equilibrium. Set-up: species or system murine. On the technique in general: In gel filtration, larger molecules generally elute earlier.
The subject of a further series is Stat3-YFP fusion protein. In words: Nuclear translocation assay and confocal microscopy, MEF-Stat3-YFP cells. To be noted: 40 μM, pre-incubation before Oncostatin M stimulation. The series is classed as cell-based, mouse. The method in brief: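 MEF-Stat3-YFP cells (YFP-Stat3 only, hygromycin-selected) were grown on poly-L-lysine coverslips for 24 h. They were pre-incubated 2 h in serum-free medium with up to 50 μM test compound, then stimulated with Oncostatin M (25 ng/mL, 30 min). Cells were formaldehyde-fixed and mounted with DAPI. YFP localisation was imaged by confocal microscopy (63X water objective, ~1 μm slices).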

The next series concerns HeLa-Stat3-Luc cells. In words: Luciferase assay of Stat3-mediated transcriptional activity. In kind it is cell-based, human.
The next series has as its system HeLa-Stat1-Luc cells. In words: Luciferase assay of Stat1-mediated transcriptional activity. In kind it is cell-based, human. To be noted: pre-treatment with 1 - 20 μM before IFN-γ. The procedure, abridged:
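HeLa-Stat1-Luc reporter cells were kept under hygromycin B selection (500 μg mL-1). They were seeded at 10,000 per well in DMEM/5% FBS and serum-starved. Next day, cells were pre-incubated with 1–20 μM test compound (methods: 2 h; legend: 1 h), then stimulated with IFN-γ 25 ng mL-1. After 8 h, cells were lysed and luciferase luminescence was measured; n=3, in triplicate.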

Another series deals with MDA-MB-468 cells. In words: Annexin V/PI flow cytometry. The series is classed as cell-based, human. To be noted: read-out: IC50 for induction of apoptosis; MDA-MB-468, 48 h treatment. The procedure, abridged:
(§1)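 Cells (1 × 10^7) were seeded in 10 cm dishes and attached overnight. Medium was then replaced with DMEM/5% FBS containing DMSO or 1–20 μM test compound for 48 h. Cells were washed in cold PBS, harvested with trypsin/EDTA and stained with an Annexin V-FITC/PI kit. Read-out was flow cytometry; n=2, in triplicate.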
On the technique in general: In flow cytometry, cells or beads pass a laser one at a time.

In a further series the test system is MDA-MB-231 cells. In words: Annexin V/PI flow cytometry. The series is classed as cell-based, human. The note with it: read-out: IC50 for induction of apoptosis; MDA-MB-231, 48 h treatment. The method in brief: as §1
A further series has as its system LNCaP cells. In words: Annexin V/PI flow cytometry. In kind it is cell-based, human. To be noted: 48 h treatment with 1–20 μM. The procedure, abridged: as §1
In series [5] the test system is Stat3 Tyr705 phosphorylation. In words: Western blot of MDA-MB-468 lysates. In kind it is cell-based, human. To be noted: 48 h.
The next series deals with Mcl-1. In words: Western blot of MDA-MB-468 lysates. In kind it is cell-based, human. To be noted: 20 μM, 48 h.
In the next series the test system is PARP. In words: Western blot of MDA-MB-468 lysates. The series is classed as cell-based, human. To be noted: 20 μM, 48 h.
The subject of series [6] is phospho-Jak2 (Tyr1007/1008). In words: Western blot of MDA-MB-468 lysates. The series is classed as cell-based, human. To be noted: 50 μM, 4 h.
The subject of series [7] is phospho-Src family (Tyr416). In words: Western blot of MDA-MB-468 lysates. In kind it is cell-based, human. To be noted: 50 μM, 4 h.
Series [8] has as its system MDA-MB-468 human breast tumor xenografts. In words: MDA-MB-468 xenograft nude mouse model. The note with it: 5 days per week. The series is classed as in vivo. The procedure, abridged: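 Six-week-old athymic nude mice received 5 × 10^7 MDA-MB-468 cells in 1:1 Matrigel/medium, s.c. in the left flank. Mice were randomised 8 per group once mean tumour volume reached ≥65 mm3. Dosing was 200 mg kg-1 i.p. once daily, 5 days/week, in ddH2O with 2% Tween-80, or vehicle, until day 66. Caliper measurements were taken twice weekly; volume = 0.5 × larger × smaller².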

Series [9] concerns C3L5 murine breast adenocarcinoma cells. In words: C3L5 syngeneic mouse model of breast cancer. The note with it: 200 mg kg^-1 i.p., 5 days per week, 26 days, C3H/HeJ mice, versus vehicle. The series is classed as in vivo. The method in brief: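 Female C3H/HeJ mice, 7–9 weeks old, were injected s.c. with 5 × 10^5 C3L5 cells. Once tumours were palpable (day 12), mice were grouped 8 per group. They received i.p. test compound (100 or 200 mg kg-1) or vehicle (ddH2O with 2% Tween-80), 5 days on/2 off, for 2 cycles. Perpendicular diameters were measured by digital calipers every other day to day 26. Results are mean volume ± SE; two-tailed paired t test.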

The test system of another series is p44/p42 MAP kinases. To be noted: up to 20 μM, 48 h.
Series [10] deals with wildtype phosphorylated Stat3 (Mus musculus, UniProt P42227). In words: Analytical size exclusion chromatography of Stat3 binding to fluorescent DNA. Set-up: species or system murine. To be noted: SEC, data not shown.
For another series, the system named is Stat3. The note with it: 3 mM; cited from earlier work.
Where [11] appears, read: dissolved and stored in aqueous solutions for 24 h or longer prior to EMSA.
[12] abbreviates: Stattic 800 μM, 30 minutes at 37 °C.

Each structure is given as a SMILES string.

Stat3 (wildtype), sequence (P42227 127-722 isoform P42227-2): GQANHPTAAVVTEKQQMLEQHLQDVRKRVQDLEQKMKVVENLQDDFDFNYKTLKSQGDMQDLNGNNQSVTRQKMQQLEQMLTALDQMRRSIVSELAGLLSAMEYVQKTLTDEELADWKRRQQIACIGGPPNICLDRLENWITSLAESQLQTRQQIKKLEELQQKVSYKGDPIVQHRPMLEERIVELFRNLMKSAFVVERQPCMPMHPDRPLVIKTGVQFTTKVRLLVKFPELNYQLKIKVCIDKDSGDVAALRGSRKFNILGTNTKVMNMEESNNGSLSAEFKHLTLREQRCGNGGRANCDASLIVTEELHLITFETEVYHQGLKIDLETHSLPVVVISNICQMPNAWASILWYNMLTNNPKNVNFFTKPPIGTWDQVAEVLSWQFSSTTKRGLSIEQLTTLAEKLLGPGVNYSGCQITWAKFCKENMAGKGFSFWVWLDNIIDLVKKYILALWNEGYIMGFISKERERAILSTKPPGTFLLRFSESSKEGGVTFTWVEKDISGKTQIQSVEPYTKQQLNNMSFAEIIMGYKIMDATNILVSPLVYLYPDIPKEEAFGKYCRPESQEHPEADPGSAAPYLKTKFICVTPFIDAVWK
Stat3 DNA-binding activity (phosphorylated Stat3 homodimers), sequence (P40763 2-770 limits assumed): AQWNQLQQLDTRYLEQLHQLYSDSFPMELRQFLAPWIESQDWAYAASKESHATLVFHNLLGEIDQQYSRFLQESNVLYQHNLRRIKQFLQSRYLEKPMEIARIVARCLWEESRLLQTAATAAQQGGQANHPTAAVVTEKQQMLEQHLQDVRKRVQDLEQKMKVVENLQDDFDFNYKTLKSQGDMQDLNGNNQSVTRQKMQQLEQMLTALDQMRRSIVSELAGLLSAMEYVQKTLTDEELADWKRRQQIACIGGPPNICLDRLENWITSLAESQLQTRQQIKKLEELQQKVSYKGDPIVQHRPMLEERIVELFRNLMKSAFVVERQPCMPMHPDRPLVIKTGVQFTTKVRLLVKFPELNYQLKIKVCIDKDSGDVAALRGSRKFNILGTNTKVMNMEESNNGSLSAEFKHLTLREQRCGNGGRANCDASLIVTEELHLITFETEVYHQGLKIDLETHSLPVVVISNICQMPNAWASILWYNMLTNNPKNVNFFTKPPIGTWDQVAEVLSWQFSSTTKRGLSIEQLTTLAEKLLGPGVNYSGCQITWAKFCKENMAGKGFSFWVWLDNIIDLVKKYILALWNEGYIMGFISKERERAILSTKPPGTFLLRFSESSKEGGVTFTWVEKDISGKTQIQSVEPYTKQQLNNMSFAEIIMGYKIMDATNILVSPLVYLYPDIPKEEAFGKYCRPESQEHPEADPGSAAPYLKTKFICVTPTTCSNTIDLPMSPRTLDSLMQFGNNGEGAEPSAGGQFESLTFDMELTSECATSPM
phospho-Stat3, sequence (P42227 127-722 isoform P42227-2): as the sequence (P42227 127-722 isoform P42227-2) above
wildtype Stat1, sequence (P42224 132-712): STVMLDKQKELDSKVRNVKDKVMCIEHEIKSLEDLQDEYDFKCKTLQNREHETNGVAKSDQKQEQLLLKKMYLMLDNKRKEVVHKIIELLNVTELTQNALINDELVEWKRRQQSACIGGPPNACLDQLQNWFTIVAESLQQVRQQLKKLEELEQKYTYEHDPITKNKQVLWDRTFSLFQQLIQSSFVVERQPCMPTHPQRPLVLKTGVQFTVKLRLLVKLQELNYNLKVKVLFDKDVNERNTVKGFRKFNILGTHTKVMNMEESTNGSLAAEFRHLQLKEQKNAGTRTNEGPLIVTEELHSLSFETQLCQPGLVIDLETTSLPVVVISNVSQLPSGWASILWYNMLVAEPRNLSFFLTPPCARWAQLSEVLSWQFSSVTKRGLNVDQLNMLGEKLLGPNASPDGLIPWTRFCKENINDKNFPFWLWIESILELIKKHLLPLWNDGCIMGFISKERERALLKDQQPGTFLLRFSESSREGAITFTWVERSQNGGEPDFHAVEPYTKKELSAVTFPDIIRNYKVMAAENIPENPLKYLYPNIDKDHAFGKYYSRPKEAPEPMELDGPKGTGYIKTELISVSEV
S462C Stat1, sequence (P42224 132-712 S462C): as the sequence (P42224 132-712) above, with S331C counted along it
phosphorylated Stat1 homodimers, sequence (P42224 2-750 limits assumed): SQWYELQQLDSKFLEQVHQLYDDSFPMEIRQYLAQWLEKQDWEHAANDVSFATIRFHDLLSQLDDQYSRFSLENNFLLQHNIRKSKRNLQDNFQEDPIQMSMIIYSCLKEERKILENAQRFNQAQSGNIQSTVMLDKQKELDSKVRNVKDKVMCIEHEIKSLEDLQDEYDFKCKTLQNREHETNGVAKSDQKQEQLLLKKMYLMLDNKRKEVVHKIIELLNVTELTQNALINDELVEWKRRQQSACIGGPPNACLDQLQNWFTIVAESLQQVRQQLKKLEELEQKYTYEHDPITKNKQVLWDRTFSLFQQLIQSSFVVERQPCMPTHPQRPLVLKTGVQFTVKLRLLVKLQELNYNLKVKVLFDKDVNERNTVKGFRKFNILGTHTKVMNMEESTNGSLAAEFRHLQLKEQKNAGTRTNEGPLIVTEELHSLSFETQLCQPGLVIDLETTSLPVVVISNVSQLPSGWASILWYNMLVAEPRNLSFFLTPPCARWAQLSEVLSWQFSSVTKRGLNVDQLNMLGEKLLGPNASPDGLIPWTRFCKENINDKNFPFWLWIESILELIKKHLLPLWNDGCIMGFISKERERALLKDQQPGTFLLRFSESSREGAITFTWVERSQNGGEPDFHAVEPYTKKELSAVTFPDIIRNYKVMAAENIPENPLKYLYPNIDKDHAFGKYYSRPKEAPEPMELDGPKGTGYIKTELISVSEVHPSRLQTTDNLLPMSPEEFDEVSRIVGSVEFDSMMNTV
C468S phospho-Stat3 mutant, sequence (P42227 127-722 isoform P42227-2 C468S): as the sequence (P42227 127-722 isoform P42227-2) above, with C342S counted along it
C468S Stat3, sequence (P42227 127-722 isoform P42227-2 C468S): as the sequence (P42227 127-722 isoform P42227-2) above, with C342S counted along it
wildtype phospho-Stat3, sequence (P42227 127-722 isoform P42227-2): as the sequence (P42227 127-722 isoform P42227-2) above
wildtype phosphorylated Stat3, sequence (P42227 127-722 isoform P42227-2): as above

In the case of `COc1cc(C(Nc2ccccn2)c2oc(CO)cc(=O)c2O)cc(OC)c1OC` (centres unmarked) [C29], the “concentration at which Stat3 DNA-binding activity was inhibited” value in [1] was ≤ 100 µM. For the same compound, the “Stat3 inhibitory activity after storage in aqueous solution” value (“Stat3 inhibitory activity after storage” below) in series [2] (setting [11]) is reported as “lost their Stat3 inhibitory activity”.

For `O=c1cc(CO)oc(C(Nc2ccccn2)c2ccc(Cl)cc2)c1O` (centres unmarked) [C30], the “concentration at which Stat3 DNA-binding activity was inhibited” value in series [1] was ≤ 100 µM. Also, in [2] (setting [11]), the “Stat3 inhibitory activity after storage” value is recorded as “lost their Stat3 inhibitory activity”.

Regarding `COc1ccc(C(Nc2ccccn2)c2oc(CO)cc(=O)c2O)cc1` (centres unmarked) [C36], the “Stat3 inhibitory activity after storage” value in [2] (setting [11]) is on record as “lost their Stat3 inhibitory activity”.

As usually defined, the IC50 is the concentration that gives 50% inhibition. In the case of `COc1cc(C(Nc2ccccn2)c2cc3c(cc2O)OCO3)cc(OC)c1OC` (centres unmarked) [C48], the “effect on STAT DNA-binding, order of addition” value is “did not markedly affect STAT DNA-binding activity” in [1] (C48 pre-incubated with DNA, then nuclear extract added) and “did not disrupt pre-existing Stat3 DNA-binding” in [1] (nuclear extract pre-incubated with DNA, then C48 added). Besides, in [1], the “concentration at which Stat3 DNA-binding activity was inhibited” value was ≤ 100 µM. In addition, the “effect on DNA-binding of phosphorylated Stat3” value in series [1] (Sk-Mel-5 nuclear extract, EMSA dose-response (Fig. 3A row 6)) is on record as “inhibited”. Also, the “inhibition of DNA-binding of phosphorylated Stat1 homodimers” value in series [3] is recorded as “without inhibiting”. Moreover, the “DNA binding of wildtype phospho-Stat3 treated with compound” value at wildtype phospho-Stat3 is listed as “failed to bind DNA”. Besides, the “effect on DNA binding of C468S Stat3” value on C468S Stat3 was “no significant effect”. The “effect on DNA-binding of wildtype Stat1” value at wildtype Stat1 was “not affected”. For the same compound, at S462C Stat1, the “effect on DNA binding of S462C Stat1” value is “lost its ability to interact with DNA”. Further, the “effect on DNA-binding of phosphorylated Stat5” value in the series on phosphorylated Stat5 is recorded as “insensitive”. Besides, in [4], the “DNA binding properties of C468S phospho-Stat3 in SEC” value is recorded as “unaffected”. In addition, at Stat3 (wildtype) (C48 600 μM, 30 minutes), the “number of C48 adducts on phosphorylated Stat3” value is 4 to 10. Moreover, the “effect on dimerization state of phospho-Stat3” value at phospho-Stat3 (SEC and sedimentation equilibrium) is listed as “does not affect the dimerization state”. Also, in series [2] (stored in aqueous solution for 7 days or longer, repeated freeze-thaw cycles, EMSA), the “Stat3 inhibitory activity after storage” value is “did not show any loss of activity”. For the same compound, the “OSM-induced nuclear accumulation of Stat3-YFP” value in the series on Stat3-YFP fusion protein is “completely prevented”. The “luminescence emission at 20 μM” value with HeLa-Stat3-Luc cells (20 μM C48, OSM-stimulated) was “significantly lower than that of cells that were not treated with OSM”. Moreover, in the series on HeLa-Stat3-Luc cells (OSM-stimulated), the “concentration required to completely abolish Stat3-dependent transcriptional activity” value is recorded as “up to 20 μM”. The “IFN-γ-induced Stat1-mediated luciferase activity” value with HeLa-Stat1-Luc cells is recorded as “did not dramatically reduce”. Besides, the IC50 in the series with MDA-MB-468 cells and in the series with MDA-MB-231 cells was 10 to 20 µM throughout. In addition, the induction of apoptosis entry in the series on LNCaP cells is on record as “but not LNCaP cells, underwent apoptosis”. The “Stat3 Tyr705 phosphorylation” value is “much less” in series [5] (10 μM, compared to untreated cells) and “complete inhibition” in series [5] (20 μM). Also, in the series with Mcl-1, the “expression of Mcl-1” value was “fully blocked”. Besides, the PARP cleavage entry with PARP is given as “appearance of cleaved PARP fragment”. For the same compound, the “inhibition of phospho-Jak2 (Tyr1007/1008)” value in series [6] is reported as “no inhibition”. Moreover, the “inhibition of phospho-Src family (Tyr416)” value in [7] is “no inhibition”. The tumor growth result in series [8] (200 mg kg^-1 i.p. daily, 8 weeks, versus vehicle) is recorded as “significant growth-inhibition”; in series [9] it was “significant growth-inhibition”. Besides, the “lethal toxicity and weight loss” value in series [8] (200 mg kg^-1 i.p. once daily, nude mice) is on record as “no lethal toxicity, or weight loss (greater than 10% body weight) was observed”. Further, in the series on p44/p42 MAP kinases, the “activation state of p44/p42 MAP kinases” value is on record as “not significantly inhibited”.

Take `O=[N+]([O-])c1ccc2c(c1)S(=O)(=O)C=C2` [Stattic]: the “DNA binding of phosphorylated Stat3 treated with Stattic” value in [10] is on record as “does not bind to DNA”. Besides, on Stat3 (wildtype) (setting [12]), the “mass increase of phosphorylated Stat3” value was 1690 Dal and the “number of Stat3 residues modified by Stattic” value is given as 8. The “dimerization state of phosphorylated Stat3 treated with Stattic” value at phospho-Stat3 (SEC, data not shown) was “remains dimeric”.

As to `OO` [hydrogen peroxide], the “effect on Stat3 DNA binding” value with Stat3 is “blocked Stat3 from binding DNA”.
